The target in experiment [1] is T1, Orexin/Hypocretin receptor type 1 (Homo sapiens) (UniProt O43613).
T1 sequence (whole entry): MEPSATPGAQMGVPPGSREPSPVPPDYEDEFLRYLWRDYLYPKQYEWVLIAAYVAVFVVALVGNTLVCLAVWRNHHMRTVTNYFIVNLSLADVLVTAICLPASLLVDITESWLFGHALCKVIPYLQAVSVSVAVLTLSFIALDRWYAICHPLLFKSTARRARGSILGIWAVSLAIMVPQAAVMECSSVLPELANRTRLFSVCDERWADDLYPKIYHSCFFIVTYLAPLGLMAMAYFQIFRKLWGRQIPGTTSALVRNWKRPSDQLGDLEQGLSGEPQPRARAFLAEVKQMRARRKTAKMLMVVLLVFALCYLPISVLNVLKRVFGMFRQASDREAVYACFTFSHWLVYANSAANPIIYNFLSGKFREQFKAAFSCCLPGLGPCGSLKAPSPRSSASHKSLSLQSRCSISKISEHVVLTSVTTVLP
The experiment in a line: Agonist activity at human OX1 receptor overexpressed in CHO-RD-HGA16 cells assessed as calcium mobilization at 10 uM after 15 mins by fluorescence assay relative to control. Type of experiment: functional, cell-based. A general note: Calcium flux is commonly read through the fluorescence of an indicator in the cells.

Experiment [2] deals with T2, Orexin receptor type 2 (Homo sapiens) (UniProt O43614).
T2 sequence (whole entry): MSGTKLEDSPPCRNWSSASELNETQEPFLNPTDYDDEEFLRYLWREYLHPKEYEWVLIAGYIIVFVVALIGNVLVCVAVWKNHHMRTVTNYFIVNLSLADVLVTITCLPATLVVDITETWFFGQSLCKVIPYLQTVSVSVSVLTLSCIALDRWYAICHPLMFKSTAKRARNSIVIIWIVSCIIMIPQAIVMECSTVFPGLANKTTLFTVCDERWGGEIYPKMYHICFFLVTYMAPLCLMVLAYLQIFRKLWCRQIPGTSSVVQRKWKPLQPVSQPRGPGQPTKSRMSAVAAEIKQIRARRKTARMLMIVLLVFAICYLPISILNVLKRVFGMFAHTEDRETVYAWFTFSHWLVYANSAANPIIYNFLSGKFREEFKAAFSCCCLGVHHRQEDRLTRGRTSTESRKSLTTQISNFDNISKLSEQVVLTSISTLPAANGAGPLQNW
In words: Agonist activity at human OX2 receptor overexpressed in CHO-RD-HGA16 cells assessed as calcium mobilization at 10 uM after 15 mins by fluorescence assay relative to control. Type of experiment: functional, cell-based.

For experiment [3], the target named is T3, Orexin receptor type 2 (Homo sapiens, UniProt O43614).
T3 sequence (O43614 whole entry): T2 sequence (whole entry)
In words: Agonist activity at human OX2 receptor overexpressed in CHO-RD-HGA16 cells assessed as calcium mobilization after 15 mins by fluorescence assay. Type of experiment: functional, cell-based.

The target of experiment [4] is T4, Orexin/Hypocretin receptor type 1 (Homo sapiens, UniProt O43613).
T4 sequence (O43613 whole entry): T1 sequence (whole entry)
In words: Agonist activity at human OX1 receptor overexpressed in CHO-RD-HGA16 cells assessed as calcium mobilization after 15 mins by fluorescence assay. Type of experiment: functional, cell-based. The gist of the method: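 EC50 from 8-point half-log concentration-response curves. Values are means of at least three independent experiments in duplicate, with SEM, or means of two independent duplicate experiments.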

The species entered for experiment [5] is Homo sapiens. The experiment in a line: Selectivity ratio of EC50 for human OX2 receptor to EC50 for human OX1 receptor.

Calls of active or inactive are those of the source. No cut-off for these calls is given here. Where a SMILES comes first, the peptide text is derived from it. Some results are limits rather than exact numbers.

As for `CC[C@@H](C)[C@@H](NC(=O)CNC(=O)[C@H](C)NC(=O)[C@H](C)NC(=O)[C@H](Cc1cnc[nH]1)NC(=O)[C@H](CC(N)=O)NC(=O)CNC(=O)[C@H](C)NC(=O)CNC(=O)[C@H](Cc1cnc[nH]1)NC(=O)[C@H](CC(C)C)NC(=O)[C@H](CC(C)C)NC(=O)[C@H](CCC(=O)O)NC(=O)[C@@H](N)Cc1ccc(O)cc1)C(=O)N[C@@H](CC(C)C)C(=O)N[C@H](C(=O)N[C@@H](CC(C)C)C(N)=O)[C@@H](C)O`, the result in experiment [1] and in experiment [2] was inactive.

Turning to `CC[C@H](C)[C@H](NC(=O)CNC(=O)[C@@H](C)NC(=O)[C@H](C)NC(=O)[C@H](Cc1cnc[nH]1)NC(=O)[C@H](CC(N)=O)NC(=O)CNC(=O)[C@H](C)NC(=O)CNC(=O)[C@H](Cc1cnc[nH]1)NC(=O)[C@H](CC(C)C)NC(=O)[C@H](CC(C)C)NC(=O)[C@H](CCC(=O)O)NC(=O)[C@@H](N)Cc1ccc(O)cc1)C(=O)N[C@@H](CC(C)C)C(=O)N[C@H](C(=O)N[C@@H](CC(C)C)C(N)=O)[C@@H](C)O`, the outcome in experiment [1] was inactive. Besides, the Percent activation at 10 uM in experiment [2] is less than 50%.

For `CC[C@H](C)[C@H](NC(=O)CNC(=O)[C@H](C)NC(=O)[C@H](C)NC(=O)[C@H](Cc1cnc[nH]1)NC(=O)[C@@H](CC(N)=O)NC(=O)CNC(=O)[C@H](C)NC(=O)CNC(=O)[C@H](Cc1cnc[nH]1)NC(=O)[C@H](CC(C)C)NC(=O)[C@H](CC(C)C)NC(=O)[C@H](CCC(=O)O)NC(=O)[C@@H](N)Cc1ccc(O)cc1)C(=O)N[C@@H](CC(C)C)C(=O)N[C@H](C(=O)N[C@@H](CC(C)C)C(N)=O)[C@@H](C)O`, in experiment [1], the result was inactive. Besides, in experiment [2], the Percent activation at 10 uM was less than 50%.

As for `CC[C@H](C)[C@H](NC(=O)CNC(=O)[C@H](C)NC(=O)[C@H](C)NC(=O)[C@H](Cc1cnc[nH]1)NC(=O)[C@H](CC(N)=O)NC(=O)CNC(=O)[C@H](C)NC(=O)CNC(=O)[C@H](Cc1cnc[nH]1)NC(=O)[C@H](CC(C)C)NC(=O)[C@H](CC(C)C)NC(=O)[C@H](CCC(=O)O)NC(=O)[C@@H](N)Cc1ccc(O)cc1)C(=O)N[C@@H](CC(C)C)C(=O)N[C@@H](C(=O)N[C@@H](CC(C)C)C(N)=O)[C@H](C)O`, the result in experiment [1] and in experiment [2] was inactive.

Turning to `CC[C@H](C)[C@H](NC(=O)CNC(=O)[C@H](C)NC(=O)[C@H](C)NC(=O)[C@H](Cc1cnc[nH]1)NC(=O)[C@H](CC(N)=O)NC(=O)CNC(=O)[C@H](C)NC(=O)CNC(=O)[C@H](Cc1cnc[nH]1)NC(=O)[C@H](CC(C)C)NC(=O)[C@H](CC(C)C)NC(=O)[C@H](CCC(=O)O)NC(=O)[C@@H](N)Cc1ccc(O)cc1)C(=O)N[C@@H](CC(C)C)C(=O)N[C@H](C(=O)N[C@H](CC(C)C)C(N)=O)[C@@H](C)O`, the outcome in experiment [1] and in experiment [2] was inactive.

As for `CC[C@H](C)[C@H](NC(=O)CNC(=O)[C@H](C)NC(=O)[C@H](C)NC(=O)[C@H](Cc1cnc[nH]1)NC(=O)[C@H](CC(N)=O)NC(=O)CNC(=O)[C@H](C)NC(=O)CNC(=O)[C@H](Cc1cnc[nH]1)NC(=O)[C@H](CC(C)C)NC(=O)[C@H](CC(C)C)NC(=O)[C@H](CCC(=O)O)NC(=O)[C@@H](N)Cc1ccc(O)cc1)C(=O)N[C@H](CC(C)C)C(=O)N[C@H](C(=O)N[C@@H](CC(C)C)C(N)=O)[C@@H](C)O`, in experiment [1], the outcome was inactive. The Percent activation at 10 uM in experiment [2] is less than 50%.

Turning to `CC[C@H](C)[C@H](NC(=O)CNC(=O)[C@H](C)NC(=O)[C@H](C)NC(=O)[C@H](Cc1cnc[nH]1)NC(=O)[C@H](CC(N)=O)NC(=O)CNC(=O)[C@H](C)NC(=O)CNC(=O)[C@@H](N)Cc1cnc[nH]1)C(=O)N[C@@H](CC(C)C)C(=O)N[C@H](C(=O)N[C@@H](CC(C)C)C(N)=O)[C@@H](C)O` (H-HGAGNHAAGILTL-NH2), the Calcium response at 10 uM relative to control in experiment [1] was less than 50%.

Regarding `CC[C@H](C)[C@H](NC(=O)CNC(=O)[C@H](C)NC(=O)[C@H](C)NC(=O)[C@H](Cc1cnc[nH]1)NC(=O)[C@H](CC(N)=O)NC(=O)CNC(=O)[C@H](CO)NC(=O)[C@H](C)NC(=O)[C@H](CCC(N)=O)NC(=O)[C@H](CC(C)C)NC(=O)[C@H](CC(C)C)NC(=O)[C@H](CCCNC(=N)N)NC(=O)[C@@H](N)CCC(N)=O)C(=O)N[C@@H](CC(C)C)C(=O)N[C@H](C(=O)N[C@@H](CCSC)C(N)=O)[C@@H](C)O` (H-QRLLQASGNHAAGILTM-NH2), in experiment [3], the EC50 – broadly, the concentration giving half of the maximal effect – came to 1040 nM. For the same molecule, the Calcium response at 10 uM relative to control in experiment [1] is less than 50%.

Take `CC[C@H](C)[C@H](NC(=O)[C@H](C)NC(=O)[C@H](C)NC(=O)[C@H](C)NC(=O)[C@H](Cc1cnc[nH]1)NC(=O)[C@H](CC(N)=O)NC(=O)CNC(=O)[C@H](C)NC(=O)CNC(=O)[C@H](Cc1cnc[nH]1)NC(=O)[C@H](CC(C)C)NC(=O)[C@H](CC(C)C)NC(=O)[C@H](CCC(=O)O)NC(=O)[C@@H](N)Cc1ccc(O)cc1)C(=O)N[C@@H](CC(C)C)C(=O)N[C@H](C(=O)N[C@@H](CC(C)C)C(N)=O)[C@@H](C)O` (H-YELLHGAGNHAAAILTL-NH2): the Calcium response at 10 uM relative to control in experiment [1] is less than 50%. In experiment [2], the Percent activation at 10 uM was less than 50%.

For the molecule `CC(C)C[C@H](NC(=O)[C@@H](NC(=O)[C@H](CC(C)C)NC(=O)[C@H](C)NC(=O)CNC(=O)[C@H](C)NC(=O)[C@H](C)NC(=O)[C@H](Cc1cnc[nH]1)NC(=O)[C@H](CC(N)=O)NC(=O)CNC(=O)[C@H](C)NC(=O)CNC(=O)[C@H](Cc1cnc[nH]1)NC(=O)[C@H](CC(C)C)NC(=O)[C@H](CC(C)C)NC(=O)[C@H](CCC(=O)O)NC(=O)[C@@H](N)Cc1ccc(O)cc1)[C@@H](C)O)C(N)=O` (H-YELLHGAGNHAAGALTL-NH2), the result in experiment [1] and in experiment [2] was inactive.

Regarding `CC[C@H](C)[C@H](NC(=O)CNC(=O)[C@H](C)NC(=O)[C@H](C)NC(=O)[C@H](Cc1cnc[nH]1)NC(=O)[C@H](CC(N)=O)NC(=O)CNC(=O)[C@H](C)NC(=O)CNC(=O)[C@H](Cc1cnc[nH]1)NC(=O)[C@@H]1CCCN1C(=O)[C@H](CC(C)C)NC(=O)[C@H](CCC(=O)O)NC(=O)[C@@H](N)Cc1ccc(O)cc1)C(=O)N[C@@H](CC(C)C)C(=O)N[C@H](C(=O)N[C@@H](CC(C)C)C(N)=O)[C@@H](C)O` (H-YELPHGAGNHAAGILTL-NH2), the values for the EC50 in experiment [4] and in experiment [3] were 1130 nM and 1610 nM, respectively. Further, in experiment [5], the Ratio EC50 came to 1.4.

Consider `CC[C@H](C)[C@H](NC(=O)CNC(=O)[C@H](C)NC(=O)[C@H](C)NC(=O)[C@H](Cc1cnc[nH]1)NC(=O)[C@H](CC(N)=O)NC(=O)CNC(=O)[C@H](C)NC(=O)CNC(=O)[C@H](Cc1cnc[nH]1)NC(=O)[C@H](CC(C)C)NC(=O)[C@@H]1CCCN1C(=O)[C@H](CCC(=O)O)NC(=O)[C@@H](N)Cc1ccc(O)cc1)C(=O)N[C@@H](CC(C)C)C(=O)N[C@H](C(=O)N[C@@H](CC(C)C)C(N)=O)[C@@H](C)O` (H-YEPLHGAGNHAAGILTL-NH2), for which the EC50 is 865 nM in experiment [4] and 1010 nM in experiment [3]. The Ratio EC50 in experiment [5] turned out to be 1.2.

Turning to `CC[C@H](C)[C@H](NC(=O)CNC(=O)[C@H](C)NC(=O)[C@H](C)NC(=O)[C@H](Cc1cnc[nH]1)NC(=O)[C@H](CC(N)=O)NC(=O)CNC(=O)[C@H](C)NC(=O)CNC(=O)[C@H](Cc1cnc[nH]1)NC(=O)[C@H](CC(C)C)NC(=O)[C@H](CC(C)C)NC(=O)[C@@H]1CCCN1C(=O)[C@@H](N)Cc1ccc(O)cc1)C(=O)N[C@@H](CC(C)C)C(=O)N[C@H](C(=O)N[C@@H](CC(C)C)C(N)=O)[C@@H](C)O` (H-YPLLHGAGNHAAGILTL-NH2), the concentration for a half-maximal effect (EC50) in experiment [4] worked out at 143 nM; in experiment [3] it was 729 nM. In addition, the Ratio EC50 in experiment [5] came out at 5.1.
